MrgX1 agonist = agonists of human MrgX1 receptor, primary screen, HEK293 cells, Fluo-4 calcium flux; B-score at 10 µM; Mas-related G-protein coupled receptor member X1 (Homo sapiens), Q96LB2; Fluo-4 calcium fluorescence, agonist mode; active compounds read high; 310,000 compounds, 0.44% hits; AID 588627, 2011;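 active = calcium response B-score plate-corrected fluorescence ratio at least 3 library SD, with starting fluorescence B-score inside 5 SD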
Target sequence (Q96LB2 whole entry, looked up): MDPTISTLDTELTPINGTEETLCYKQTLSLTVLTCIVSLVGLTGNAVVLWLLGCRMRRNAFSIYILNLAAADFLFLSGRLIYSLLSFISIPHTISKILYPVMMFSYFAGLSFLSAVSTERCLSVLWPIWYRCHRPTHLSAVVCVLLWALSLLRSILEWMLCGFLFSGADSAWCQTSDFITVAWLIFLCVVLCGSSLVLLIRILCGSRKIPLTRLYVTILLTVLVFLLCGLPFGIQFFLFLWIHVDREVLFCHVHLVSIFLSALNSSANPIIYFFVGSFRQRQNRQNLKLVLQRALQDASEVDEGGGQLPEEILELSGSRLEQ
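Test system: Stable human MrgX1 HEK293 cell line | Schedule: Overnight plating before 1 h dye loading | Read-out basis: Baseline-normalised fluorescence change ratio, B-scored | Detection: Kinetic calcium dye fluorescence, Fluo-4 NW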
RGS4 pot = RGS4 potentiators or activators, primary screen, cell-based, HEK293 M3R inducible RGS4, calcium flux. 310,000 compounds, 0.92% hits. carbachol calcium flux Fluo4; active compounds read low. AID 463111, 2010. B-score at 10 µM;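 active = B-score of the integrated calcium signal more than 4 SD below the library mean, with starting fluorescence not abnormally high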;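 note: negative B-score means reduced calcium response which marks RGS4 activation or potentiation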
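Material: M3R-expressing HEK293 line, RGS4 induced by doxycycline | Schedule: Overnight RGS4 induction, 30 min dye load 37 °C, 20 min compound RT | Measured by: Fluo4 fluorescence kinetic imaging of calcium | Read-out: Integrated calcium ratio converted to B score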
MrgX1 antag = antagonists of human MrgX1 receptor, primary screen, HEK293 cells, Fluo-4 calcium flux | Mas-related G-protein coupled receptor member X1 (Homo sapiens), Q96LB2 | BAM8-22 antagonism; active compounds read low | B-score at 10 µM | 310,000 compounds, 1.3% hits | AID 588676, 2011;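 active = calcium-response B-score plate-corrected more than 3 library SD below zero, starting fluorescence within 5 deviations, no agonist response on first addition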;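 note: peak minus trough fluorescence over baseline after final BAM8-22 challenge near maximal dose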
RGS4 block = RGS4 inhibitors, primary screen, cell-based, HEK293 M3R inducible RGS4, calcium flux; Regulator of G-protein signaling 4 (Homo sapiens), P49798; Fluo-4 calcium flux; active compounds read high; triggered by carbachol at its EC20; B-score at 10 µM; 310,000 compounds, 0.45% hits; AID 463165, 2010;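 active = B-score, a plate-corrected calcium signal, over three deviations above library mean, with baseline fluorescence within five deviations of library mean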;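 note: RGS4 expression induced by doxycycline in cells with stable M3 receptor; B-score is computed from the integrated fluorescence ratio over baseline after carbachol; higher B-score means a larger calcium signal and so more RGS4 inhibition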
Target sequence (P49798 whole entry, looked up): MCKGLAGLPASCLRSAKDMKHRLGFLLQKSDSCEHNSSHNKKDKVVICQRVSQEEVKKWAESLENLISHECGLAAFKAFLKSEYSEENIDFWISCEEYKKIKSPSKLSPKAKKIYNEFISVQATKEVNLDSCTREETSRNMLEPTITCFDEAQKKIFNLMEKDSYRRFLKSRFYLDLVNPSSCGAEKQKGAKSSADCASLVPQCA
MrgX1 allo act = positive allosteric modulators of MrgX1, primary screen, HEK293 cells, Fluo-4 calcium flux. Mas-related G-protein coupled receptor member X1 (Homo sapiens), Q96LB2. B-score at 10 µM. 310,000 compounds, 0.63% hits. FDSS; active compounds read high;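 active = plate-corrected calcium response at least 3 library SD above typical, normal starting fluorescence, not activating the receptor alone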;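 note: compound read alongside a low EC10 to EC30 dose of BAM8-22 agonist; peak minus trough fluorescence over baseline measured at the second addition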
MrgX1 PAM conf = MrgX1 positive allosteric modulators, duplicate retest, confirmation, HEK293 cells, Fluo-4 calcium flux; 1,200 compounds, 13% hits; Fluo-4 calcium fluorescence, FDSS; shares compounds with MrgX1 allo act; AID 602413, 2012; activation (ratio percentage), % at 10 µM;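 active = ratio at least 3 SD above the weak peptide control, stable starting fluorescence, no direct agonism earlier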;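 note: compound followed by low BAM8-22 agonist challenge near EC20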
MrgX1 ant reconf = MrgX1 receptor antagonists, duplicate retest, confirmation, HEK293 cells, Fluo-4 calcium flux; shares compounds with MrgX1 antag; BAM8-22 calcium flux; active compounds read low; remaining BAM8-22 calcium response % of control (active compounds read low), % at 10 µM; 2,300 compounds, 19% hits;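 active = remaining agonist calcium response no higher than 100% minus 3 SD of agonist-only control wells, with starting fluorescence near control levels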;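 note: agonist BAM8-22 given at a near maximal EC90 to ECmax level; peak minus minimum fluorescence divided by baseline after agonist addition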
HEK293 Ca flux = nonspecific calcium signal in parental HEK293, confirmation, counter-screen for MrgX1 antagonist project, parental HEK293 cells, Fluo-4 calcium flux; shares compounds with MrgX1 antag; Fluo-4 calcium fluorescence, FDSS; fluorescence ratio F(max-min)/F0 at 10 µM; 4,000 compounds, 2% hits; AID 624111, 2012;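 active = duplicate-averaged calcium fluorescence ratio at least three times the standard deviation of buffer wells, a nonspecific response in parental cells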
HEK293 Ca counter = calcium response in parental HEK293 cells, primary screen, counter-screen for MrgX1 allosteric activator project, cell-based, Fluo-4 calcium flux, duplicate | shares compounds with MrgX1 antag | Fluo-4 fluorescence ratio; active compounds read high | fluorescence ratio F(max-min)/F0 at 10 µM | 4,000 compounds, 0.4% hits | AID 624114, 2012;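 active = calcium fluorescence ratio, averaged over duplicates, at least 3 SD of the buffer-well ratio, meaning a nonspecific response in receptor-free cells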;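 note: untransfected parental HEK293 lacking MrgX1 used as counterscreen for MrgX1 allosteric activators; fluorescence change taken during the second addition on a kinetic imager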
HEK293 Ca cntr2 = calcium response in parental HEK293 cells, primary screen, counter-screen for MrgX1 agonist project, cell-based, Fluo-4 calcium flux, duplicate, agonist mode; 4,000 compounds, 8.7% hits; Fluo-4 calcium fluorescence (FDSS); active compounds read high; shares compounds with MrgX1 antag; fluorescence ratio F(max-min)/F0 at 10 µM;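 active = calcium fluorescence ratio at least three times the spread of buffer wells, meaning a non-specific response in parental cells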
Starred values were filed as active, the others as inactive; i = inactive; x = no result shown. This is a sample that favours compounds with a hit; in the whole collection about 3.5% have one here.

SMILES	MrgX1 agonist	RGS4 pot	MrgX1 antag	RGS4 block	MrgX1 allo act	MrgX1 PAM conf	HEK293 Ca flux	HEK293 Ca counter	HEK293 Ca cntr2	others
COCc1cc(Sc2ccc(Br)cc2)nc(-c2ccccc2)n1	i	i	i	i	8.9*	i	i	i	i
O=C(Nc1cccc(Cl)c1)C1CCN(C(=O)c2cccs2)CC1	i	i	i	i	i	x	x	x	x
CCN(C(=S)NC(=O)CCc1ccccc1)c1ccccc1	i	i	i	i	i	x	x	x	x
COc1ccccc1CN(C)CC(=O)Nc1ccccc1-c1ccccc1	i	i	i	i	10*	i	i	i	i
O=C(CSc1nc2ccccc2[nH]1)NCc1ccc(F)cc1	i	i	i	i	9.5*	i	i	i	i
CCC(=O)Nc1nonc1-c1nc2ccccc2n1Cc1ccccc1	i	i	i	i	i	x	x	x	x
Cc1nc2cc3c(cc2c(C)c1C(=O)OC(C)C)OCO3	i	i	i	i	7.1*	i	i	i	i
COc1cc2c(cc1OC)C(c1ccc([N+](=O)[O-])cc1)NC(=O)C2 (stereo unspecified)	i	i	i	i	i	x	x	x	x
NC1=NC[C@H](Cc2ccc(O)cc2)N1CCc1cccc2ccccc12	i	i	-12*	i	9.6*	i	i	i	i	MrgX1 ant reconf=i
CC(/C=N/n1c(-c2cccnc2)n[nH]c1=S)=C\c1ccco1	i	i	i	i	i	x	x	x	x
COc1ccc(CC(=O)NC(=S)Nc2cccc(CO)c2)cc1	i	i	i	i	7.2*	i	i	i	i
Cn1c(SCC(=O)NNC(=O)Nc2ccc(Cl)cc2)nnc1-c1ccccc1	i	i	i	i	i	x	x	x	x
Cc1ccc(Nc2cc(C)nc3c(C)cccc23)cc1	i	i	i	i	7.3*	i	i	i	i
OCCCCCNc1ncnc2ccccc12	i	i	i	i	23*	i	i	i	i
CCNc1nc(Sc2ccc(C)cc2)cc(C(F)(F)F)n1	i	i	i	i	6.8*	15%*	i	i	i
CC1CCC(NC(=O)C(NC(=O)c2ccccc2)C(C)C)CC1 (stereo unspecified)	i	i	i	i	i	x	x	x	x
Fc1ccc(-c2csc(NC3=NCCC3)n2)cc1	i	i	i	i	12*	i	i	i	i
CCOC(=O)c1sc(=NC(=O)COc2ccccc2)n(C)c1C	i	i	i	i	11*	i	i	i	i
Cc1ccc(S(=O)(=O)N(CCC#N)C2CCCCC2)c2nsnc12	i	i	i	i	6.8*	i	i	i	i
CCCCNC(=O)O/N=C(\N)CS(=O)(=O)C(C)(C)C	i	i	i	i	i	x	x	x	x
CN(C)S(=O)(=O)c1cccc(NC(=O)CCCc2nc3ccccc3c(=O)[nH]2)c1	i	i	i	i	i	x	x	x	x
O=C1CCCC2=C1C(c1ccccc1)C1C(=O)c3ccccc3C1=N2 (stereo unspecified)	i	i	i	i	i	x	x	x	x
O=S(=O)(c1ccc(NC(=S)NCc2ccncc2)cc1)N1CCCCC1	i	i	i	i	i	x	x	x	x
CCCN(c1ccc(C(=O)OC)cc1)S(=O)(=O)c1ccccc1	i	i	i	i	9.8*	i	i	i	i
CC1C(=O)N2CCCc3cc(NC(=O)C(=O)NCCc4ccc(F)cc4)cc1c32 (stereo unspecified)	i	i	i	i	i	x	x	x	x
SMILES	MrgX1 agonist	RGS4 pot	MrgX1 antag	RGS4 block	MrgX1 allo act	MrgX1 PAM conf	HEK293 Ca flux	HEK293 Ca counter	HEK293 Ca cntr2	others
Cc1cc(C)c(S(=O)(=O)N2CCOC2CNC(=O)C(=O)NCCN(C)C)c(C)c1 (stereo unspecified)	i	i	i	i	i	x	x	x	x
COc1cc(NC(=O)C(Cc2ccccc2)n2cccc2)cc(OC)c1 (stereo unspecified)	i	i	i	i	7.1*	i	i	i	i
CCC(Oc1ccccc1)C(=O)Nc1ccc(C)c(S(=O)(=O)N2CCOCC2)c1 (stereo unspecified)	i	i	i	i	i	x	x	x	x
Nc1c(C(=O)OCC2CCCO2)c2nc3ccccc3nc2n1C1CCCC1 (stereo unspecified)	i	i	i	i	i	x	x	x	x
C=CCn1c(=O)c(C(=O)Nc2ccccc2S(N)(=O)=O)c(O)c2ccccc21	i	i	i	i	8.4*	i	i	i	i
Cc1[nH]c2ccccc2c1SCCN	i	i	-7.5*	i	i	x	i	i	i	MrgX1 ant reconf=i
O=C1NC(=O)/C(=C/c2ccc(-c3cccc([N+](=O)[O-])c3)o2)S1	i	i	i	i	i	x	x	x	x
O=C1c2cccc3cccc(c23)C(=O)N1CCc1ccccc1	i	i	i	i	i	x	x	x	x
O=C(Nc1c(F)cccc1F)c1cnc(N2CCN(c3ccccn3)CC2)c2ccccc12	i	i	i	i	i	x	x	x	x
CN1CCN(CCOc2ccc(-c3ccccc3)cc2)CC1	i	i	i	i	i	x	x	x	x
COc1ccc(CC(=O)OCC(=O)Nc2ccc3c(c2)OCO3)cc1	i	i	i	i	10*	i	i	i	i
CCOC(=O)N1CCN(C(=O)NC2CCCCC2)CC1	i	i	i	i	i	x	x	x	x

Compound activity (PubChem)
